Sampled rows, rich in hits. Any-hit rate of the full collection: about 1.4%.
FXIIa inh 1536: inhibitors of human coagulation factor XIIa | inhibition, % at 5 µM | hit rate 0.3% among 220,000 | P00748 | purified FXIIa, Boc-QGR-AMC fluorogenic substrate, 2 h; in the data active means inhibition above about 40%;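 further: 0% = enzyme with no compound and 100% = blank without enzyme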
FXIa inh: blocks human coagulation factor XIa protease activity; P03951; purified FXIa, Boc-Glu-Ala-Arg-AMC fluorogenic substrate; inhibition, % at 5 µM; hit rate 0.14% among 220,000;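 active means inhibition of at least 40%; inactive means inhibition below 40%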;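 further: fluorescence of freed AMC excited at 355 nm; 0% = enzyme without compound and 100% = no enzyme blank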
Target sequence (P03951 19-387 limits assumed): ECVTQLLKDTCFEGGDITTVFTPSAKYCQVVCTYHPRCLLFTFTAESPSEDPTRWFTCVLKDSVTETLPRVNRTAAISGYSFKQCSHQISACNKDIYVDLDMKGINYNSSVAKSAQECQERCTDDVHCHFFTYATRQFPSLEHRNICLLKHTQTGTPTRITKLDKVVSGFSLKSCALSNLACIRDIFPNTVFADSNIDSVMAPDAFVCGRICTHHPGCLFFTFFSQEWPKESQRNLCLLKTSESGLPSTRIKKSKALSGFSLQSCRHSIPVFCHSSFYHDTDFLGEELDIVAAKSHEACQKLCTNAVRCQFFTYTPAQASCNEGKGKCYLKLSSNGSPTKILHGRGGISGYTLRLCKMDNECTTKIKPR
Target sequence (P03951 388-625 limits assumed): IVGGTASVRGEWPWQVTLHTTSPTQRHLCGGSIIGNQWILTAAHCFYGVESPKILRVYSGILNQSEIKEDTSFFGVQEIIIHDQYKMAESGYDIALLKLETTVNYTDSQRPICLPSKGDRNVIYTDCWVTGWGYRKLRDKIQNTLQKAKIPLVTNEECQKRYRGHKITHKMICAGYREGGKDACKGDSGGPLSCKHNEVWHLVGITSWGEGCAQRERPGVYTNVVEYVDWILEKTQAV
thrombin 1536: thrombin (human) inhibition; AID 1046; hit rate 0.26% among 220,000; alpha-thrombin, Boc-VPR-AMC fluorogenic substrate cleavage; inhibition, % at 5 µM;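 active means inhibition at or above 40%; inactive means inhibition below 40%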;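 further: 0% = enzyme with no compound and 100% = wells without enzyme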
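Material: Human alpha-thrombin protein | Buffer or medium: pH 7.5 Tris-saline with Tween 20 | Reagent: Boc-VPR-AMC substrate, 15 µM final | Schedule: Reaction at ambient temperature | Detection: AMC fluorescence at 355 nm excitation and 460 nm emission | Evaluation: Percent inhibition scaled between no-compound controls and no-enzyme blanks | Controls: no-compound enzyme wells and no-enzyme blanks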
Furin inhibitor: inhibitors of human furin. hit rate 0.061% among 220,000. inhibition, % at 20 µM or 30 µM. P09958. purified furin, fluorogenic substrate cleavage. AID 463115; in the data active means inhibition above about 25%
m-calpain inh: blocks pig calpain II enzyme activity | inhibition, % at 16 µM | hit rate 0.37% among 220,000 | AID 1236 | purified calpain II, fluorogenic peptide substrate, 30 min;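 active means inhibition above about 50%, limit read from the data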
KLK5 inh: kallikrein 5 (human) inhibition | Q9Y337 | recombinant hK5, fluorogenic AMC substrate cleavage | inhibition, % at 5 µM | hit rate 0.59% among 210,000;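 active means inhibition of 40% or more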;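 further: 0% = enzyme controls without compound and 100% = no-enzyme blanks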
Starred values were filed as active, the others as inactive; / = no result shown.

SMILES	FXIIa inh 1536	FXIa inh	thrombin 1536	Furin inhibitor	m-calpain inh	KLK5 inh
O=C(CCl)Nc1ccccc1C(=O)Nc1ccc2c(c1)OCO2	25	28	16	0	23	42*
CC/C=C/C(=O)N1CC2(CC(c3cccc(NC(=O)CCCCC)c3)=NO2)C[C@H]1C(N)=O (stereo partly specified)	16	42*	-2	1	35	31
CNC(=O)COC(=O)c1ccc(Cl)c(S(N)(=O)=O)c1	26	21	13	0	8	49*
CCCCCC1CCC(c2ccc(C(N)=O)cc2)CC1 (stereo unspecified)	-1	-11	-8	-11	9	-14
Cc1ccc(NCCC(=O)c2ccc(Cl)cc2)cc1C	13	4	8	-11	21	47*
CCOc1ccc(S(=O)(=O)N2CCCCC2)c(C)c1C	6	-3	-3	-26	57*	-2
CCOC(=O)C(C)/C(C)=N\Nc1ccc([N+](=O)[O-])cc1[N+](=O)[O-] (stereo unspecified)	5	0	-2	-13	52*	/
Cc1ccc2oc(-c3ccco3)cc(=O)c2c1	6	-1	-3	-55	-156	1
O=C(O)c1ccccc1SCC(=O)N1CCOCC1	18	33	41*	-1	9	29
CCO/N=C(/c1nonc1N)N1CCN(c2ccc([N+](=O)[O-])cc2)CC1	9	-5	2	-11	-53	-22
CN(C)c1ccc(NC(=O)c2cnsn2)cc1	5	2	-8	-10	7	3
Cn1cc(S(=O)(=O)NCC2CCCO2)c(=O)n(C)c1=O (stereo unspecified)	18	12	7	-6	9	14
c1coc(-c2nc3ccccc3nc2-c2ccco2)c1	45*	13	16	-10	-325	12
CC(Sc1nnc(-c2ccco2)o1)C(=O)NCCC1=CCCCC1 (stereo unspecified)	21	28	/	4	30	47*
O=C(Cc1ccccc1)NNC(=O)c1cccs1	11	0	-6	-6	-2	-14
O=c1nc(SCc2ccccc2Cl)nc(-c2ccc(Cl)cc2)[nH]1	8	5	3	-14	50*	5
C=C(C)C(=O)Nc1cccc(C2=NOC3(C2)C[C@H](C(N)=O)N(C(=O)CC)C3)c1 (stereo partly specified)	55*	36	17	-3	15	28
Cc1ccc(OCC(=O)N2CCN(C(=O)CCC3CCCC3)CC2)cc1	11	5	-2	-22	5	18
CCCCCN1C=CC=C/C1=C\C=C(C#N)C#N	6	6	-3	-13	28	-7
O=C(c1nc2ccccc2s1)N1CCSCC1	15	8	4	-11	29	-4
CCOC(=O)C1(CCCc2ccccc2)CCN(C(=O)CCC2=NNC(=O)CC2)CC1	31	32	0	2	15	/
O=C(CNC(=S)N(Cc1ccccc1)Cc1ccccc1F)NCc1ccc(Cl)cc1	13	7	/	-21	33	2
CC(=O)N(C)c1ccc(NC(=O)Nc2ccc(C)cc2)cc1	7	-4	-3	-17	51*	-2
CC(C)Cc1nnc(NC(=O)CCC(=O)Nc2ccc(F)cc2)s1	9	4	2	-18	30	-1
O=C(Nc1ccnc(-c2ccncc2)n1)c1ccccc1Cl	8	1	-10	-14	32	4
SMILES	FXIIa inh 1536	FXIa inh	thrombin 1536	Furin inhibitor	m-calpain inh	KLK5 inh
CC(C)C(=O)NC(=S)Nc1ccc(S(=O)(=O)NC(C)(C)C)cc1	8	-2	-4	-14	1	-9
Cc1ccc2c(c1)C(O)(CC(=O)c1ccc3c(c1)OCO3)C(=O)N2 (stereo unspecified)	18	7	15	18	9	-3
COc1ccc(CNc2nc(NCc3ccc(OC)cc3)n(C(C)=O)n2)cc1	6	-5	-1	-1	-25	-3
c1ccc(Oc2ccc(-c3ccnc4ncnn34)cc2)cc1	4	-2	4	-11	68*	-9
COC(=O)C(Cc1ccc(OC(=O)c2ccc(C(F)(F)F)cc2)cc1)N1Cc2ccccc2C1=O (stereo unspecified)	15	6	3	-14	71*	-5
O=C(CN1C(=O)c2cccc3cccc1c23)NCc1ccccn1	28	5	-2	-8	-86	-1
O=C(Cn1c(=O)sc2ccccc21)Nc1ccc(S(=O)(=O)N2CCCC2)cc1	11	15	-2	-14	54*	-7
Cc1ccc(S(=O)(=O)C2CCOC2=O)cc1 (stereo unspecified)	-18	-8	-14	-20	-21	1
CCSc1n[nH]c(=O)[nH]c1=O	-1	-1	-5	-4	8	-11
CCn1c(SCC(=O)N2CCCCC2)nc(O)cc1=O	44*	-19	-5	-32	29	7
CCN1C(=O)/C(=C/N(C(C)=O)c2ccccc2)N(c2ccccc2)C1=S	22	9	76*	-12	2	50*
O=C(c1ccc(Cn2cc(Cl)cn2)o1)N1CCN(Cc2ccc3c(c2)OCO3)CC1	12	4	2	-4	-18	7
c1ccc(Nc2cccc(Nc3ccccc3)c2)cc1	17	10	14	-10	44	48*
CN(C)S(=O)(=O)Oc1ccsc1C(=O)Nc1ccc(Br)cc1	6	-3	-8	-21	-11	-8
CC(C(=O)Nc1ccccc1Cl)c1ccc([N+](=O)[O-])cc1 (stereo unspecified)	4	-3	0	-20	16	-4
CCn1c(C)nc2cc(S(=O)(=O)C(F)(F)C(F)C(F)(F)F)ccc21 (stereo unspecified)	-6	-4	-4	-16	90*	3
O=C(NCc1ccc(F)cc1)c1ccc(S(=O)(=O)Nc2cccc(C(F)(F)F)c2)cc1	10	5	25	3	4	49*
COC(=O)c1ccc(NCC(=O)Nc2cc(C)cc(C)c2)cc1	57*	33	11	-3	24	25
O=[N+]([O-])c1cc(/C=N/n2cnnc2)ccc1N1CCCC1	-1	-5	2	10	62*	-12
O=C1c2ccccc2C(=O)N1CCc1csc(-c2cccc(F)c2)n1	7	-6	0	-5	9	-20
O=C(Cn1nc(-c2ccc3c(c2)OCCO3)ccc1=O)Nc1ccc(N2CCOCC2)cc1	12	6	-2	-20	-20	20
O=C(OCCN1C(=O)c2ccccc2C1=O)c1ccccc1	9	-3	-2	-30	-21	-1
COc1ccc(NC(C)c2cc(Cl)ccc2O)cc1 (stereo unspecified)	7	5	-2	-29	50*	-3
Cc1ccc(C(=O)COC(=O)CCc2nc3ccccc3[nH]c2=O)cc1C	7	-8	-1	-17	14	-1

Assay outcomes as filed in PubChem BioAssay.
